# From the RNAGym collection of RNA variant scans (doi:10.1002/anie.201605470)
# B1: Osa-1-4 twister ribozyme (parent)
# chain: CCGCCUAACACUGCCAAUGCCGGUCCCAAGCCCGGAUAAAAGUGGAGGGGGCGG
# Variants of: B1
# Assay: self-cleavage, relative activity (ratio to wild type); higher = more cleavage; co-transcriptional
# Outline: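 Relative activity is the fraction cleaved divided by that of the wild-type ribozyme. The library came from a DNA template for a 54-nucleotide Oryza sativa twister ribozyme, doped at the 48 positions downstream of the cleavage site with 97 % wild-type base and 1 % of each other base. After 2 h of in vitro transcription at 37 °C with co-transcriptional self-cleavage, the RNA was reverse-transcribed with a template-switching oligonucleotide, amplified by PCR and deep-sequenced, and reads with or without upstream sequence gave the cleavage status.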
row,Variant,self-cleavage
1,A10C G13A,0.02
2,A10C G13C,0.02
3,A10C G13U,0.03
4,A10C C31A,0.02
5,A10C C31U,0.03
6,A10C C31G,0.03
7,C9U G54C,0.71
8,C9U G54A,0.69
9,C9U G54U,0.72
10,A10C G30C,0.01
11,A10C G30U,0.01
12,A10C G30A,0.01
13,A10G A38G,0.88
14,A10G A38U,0.8
15,A10G A38C,0.91
16,A10G C27U,0.1
17,A10G C27A,0.12
18,A10G C27G,0.07
19,A10C G35C,0.03
20,A10C G35U,0.04
21,A10C G35A,0.07
22,A10G C32G,0.15
23,A10G C32A,0.07
24,A10C A40G,0.04

row,Variant,self-cleavage
1,A10C A40U,0.03
2,A10C A40C,0.03
3,C9G G23U,0.04
4,C9G G23C,0.07
5,C9G G50U,0.84
6,C9G G50A,0.48
7,C9G G50C,0.59
8,C9G G49U,0.09
9,C9G G49A,0.09
10,C9G G49C,0.06
11,A10G C25U,0.4
12,A10G C25A,0.07
13,A10G C25G,0.08
14,A10G A8G,0.49
15,A10G A8U,0.12
16,A10G A8C,0.13
17,C9U G34C,0.11
18,C9U G34A,0.41
19,C9U G34U,0.28
20,C9U U37G,0.85
21,C9U U37C,0.82
22,C9U U37A,0.4
23,C9G U18G,0.73
24,C9G U18C,0.66

row,Variant,self-cleavage
1,C9G U18A,0.85
2,A10C G45U,0.02
3,A10C G45A,0.02
4,A10C G45C,0.02
5,A10C A28C,0.08
6,A10C A28U,0.05
7,A10C A28G,0.03
8,A10G C26U,0.5
9,A10G C26G,0.18
10,A10G C26A,0.04
11,A10C A39G,0.06
12,A10C A39C,0.05
13,A10C A39U,0.05
14,A10C C20U,0.08
15,A10C C20G,0.03
16,A10C C20A,0.08
17,A10G C31A,0.05
18,A10G C31U,0.36
19,A10G C31G,0.1
20,A10C U12A,0.03
21,A10C U12G,0.04
22,A10C U12C,0.06
23,C9U G13U,0.01
24,C9U G13A,0.04

row,Variant,self-cleavage
1,C9U G13C,0.01
2,C9U U18C,0.53
3,C9U U18A,0.6
4,C9U U18G,0.57
5,A10C G49U,0.02
6,A10C G49A,0.02
7,A10C G49C,0.02
8,C9U G19C,0.05
9,C9U G19U,0.08
10,C9U G19A,0.26
11,C9U U24C,0.06
12,C9U U24A,0.06
13,C9U U24G,0.01
14,A10C U24G,0.02
15,A10C U24C,0.04
16,A10C U24A,0.02
17,C9U U12A,0.24
18,C9U U12G,0.06
19,C9U U12C,0.05
20,C9U G48C,0.04
21,C9U G48U,0.03
22,C9U G48A,0.03
23,A10C G44U,0.22
24,A10C G44A,0.06

row,Variant,self-cleavage
1,A10C G44C,0.16
2,A10G A16G,0.89
3,A10G A16U,0.61
4,A10G A16C,0.27
5,C9U G53U,0.17
6,C9U G53A,0.63
7,C9U G53C,0.05
8,A10C G53C,0.02
9,A10C G53U,0.06
10,A10C G53A,0.11
11,C9U G42C,0.04
12,C9U G42U,0.04
13,C9U G42A,0.09
14,A10C U43C,0.05
15,A10C U43G,0.64
16,A10C U43A,0.39
17,A10C G42C,0.02
18,A10C G42U,0.01
19,A10C G42A,0.03
20,A10C C26G,0.03
21,A10C C26A,0.03
22,A10C C26U,0.03
23,A10G A46U,0.11
24,A10G A46G,0.08

row,Variant,self-cleavage
1,A10G A46C,0.06
2,A10C A7G,0.06
3,A10C A7C,0.04
4,A10C A7U,0.06
5,A10G A41U,0.76
6,A10G A41G,0.2
7,A10G A41C,0.39
8,C9G G45U,0.07
9,C9G G45C,0.04
10,C9G G45A,0.11
11,A10C A46G,0.03
12,A10C A46C,0.02
13,A10C A46U,0.02
14,A10C A17C,0.03
15,A10C A17U,0.08
16,A10C A17G,0.1
17,A10C C15G,0.04
18,A10C C15U,0.04
19,A10C C15A,0.08
20,C9G U43A,0.87
21,C9G U43C,0.16
22,C9G U43G,0.21
23,A10C G23U,0.02
24,A10C G23C,0.01

row,Variant,self-cleavage
1,A10C G23A,0.03
2,C9G G48A,0.07
3,C9G G48C,0.08
4,C9G G48U,0.06
5,C9G G54A,0.71
6,C9G G54U,0.73
7,C9G G54C,0.77
8,A10C C11A,0.1
9,A10C C11G,0.04
10,A10C C11U,0.51
11,A10C C25U,0.04
12,A10C C25A,0.03
13,A10C C25G,0.01
14,A10C G54U,0.3
15,A10C G54C,0.14
16,A10C G54A,0.17
17,A10C G48A,0.02
18,A10C G48C,0.02
19,A10C G48U,0.02
20,A10C A36U,0.09
21,A10C A36G,0.11
22,A10C A36C,0.03
23,A10G C21A,0.33
